Measured values collected from several papers.
Lines come from different studies, so protocols differ.
Target: Vascular endothelial growth factor receptor 3 (FLT4, Homo sapiens, UniProt P35916)

| Structure (SMILES) | test | conditions | remaining binding [%] |
| --- | --- | --- | --- |
| C[C@@H]1CCN(c2nccc(-c3cnn4ncccc34)n2)C1 | binding | 1 µM | 100 |
| CNCc1ccccc1-c1csc([C@@H](C)Nc2nc(C)nc3cc(OC)c(OC)cc23)c1 | cell-free assay, competition with immobilised ligand | 1 µM | 83 |
| CCN1CCN(Cc2ccc(C(=O)Nc3ccc(C)c(Oc4ccc5c(c4)CC(=O)N5)c3)cc2C(F)(F)F)CC1 | binding, competition with immobilised ligand | 1 µM | 100 |
| Cc1cc(C)c(-n2ccn3nc(-c4cccnc4)cc23)cc1NC(=O)c1cc(C#N)cc(S(F)(F)(F)(F)F)c1 | cell-free assay, competition with immobilised ligand | 0.1 µM | 77.6 |
| CN(CCCC(F)(F)F)c1nccc(-c2cnn3ncccc23)n1 | binding | 1 µM | 100 |
| C=CC(=O)N1CCC(C(=O)NCC(=O)N2CCN(c3nc(-c4cnc(N)nc4C(F)F)nc(N4CCOCC4)n3)CC2)CC1 | binding, competition with immobilised ligand | 1 µM | 96 |
| Cc1cnn2ncc(-c3ccnc(N(C)C)n3)c2c1 | binding | 1 µM | 100 |
| CCN(CC)CCCCNc1ncc2cc(-c3cc(OC)cc(OC)c3)c(NC(=O)NC(C)(C)C)nc2n1 | cell-free assay, competition with immobilised ligand | 1 µM | 6 |
| c1cnn2ncc(-c3ccnc(N4CCC45COC5)n3)c2c1 | binding | 1 µM | 92 |
| CC(C)CC(=O)N1CCc2nc(-c3ccc(Br)cc3)nc(N(C)Cc3ccccc3)c2C1 | cell-free assay, competition with immobilised ligand | 0.1 µM | 100 |
| CNC(=O)[C@@H]1CC[C@@H](n2c(-c3ccc4cnccc4c3)nc3ccc(C(=O)NCc4cccc(C(N)=O)c4)cc32)C1 | binding, competition with immobilised ligand | 1 µM | 100 |
| C[C@@H]1CN(c2cc(-c3nn(C)c4ccc(OC5(C)CC5)cc34)ncn2)C[C@H](C)O1 | cell-free assay, competition with immobilised ligand | 1 µM | 85 |
| O=C(c1ccc(Nc2ncc(Cl)c(-c3cc4ccccc4s3)n2)cc1)N1CCC(N2CCCC2)CC1 | binding, competition with immobilised ligand | 1 µM | 0.7 |
| CN(C)c1ncc(F)c(-c2cnn3ncccc23)n1 | binding | 1 µM | 86 |
| O=C(NCCCN1CCOCC1)c1ccc(Nc2ncc(Cl)c(-c3ccc(Cl)s3)n2)cc1 | binding, competition with immobilised ligand | 1 µM | 0.7 |
| Cc1nc(C2CCN(C(=O)c3ccc(OC(F)(F)F)cc3N)CC2)c2ncc(N3CCN(C)CC3)cc2n1 | cell-free assay, competition with immobilised ligand | 1 µM | 75 |
| O=C(c1ccc(Nc2ncc(Cl)c(-c3ccc(Cl)s3)n2)cc1)N1CCC(N2CCCC2)CC1 | binding, competition with immobilised ligand | 1 µM | 0.15 |
| C[C@@H](c1ccc(-n2cnc3c(N)ncnc32)cc1)N1CCc2nn(C)c(Cc3ccccc3)c2C1=O | binding, competition with immobilised ligand | 0.1 µM | 91 |
| O=C(Nc1c[nH]nc1C(=O)NC1CCNCC1)c1cc(F)cc(F)c1 | binding, competition with immobilised ligand | 1 µM | 100 |
| N#Cc1ccc(Nc2ccc3[nH]c(=O)[nH]c3c2)c(Cl)c1 | cell-free assay, competition with immobilised ligand | 1 µM | 100 |
| COc1cnc(Nc2cccc(S(N)(=O)=O)c2)nc1N1CCN(c2ccccc2)C(=O)C1 | binding, competition with immobilised ligand | 1 µM | 100 |
| N[C@@H]1CCN(c2nccc(-c3cnn4ncccc34)n2)C1 | binding | 1 µM | 100 |
| CCc1ccccc1C(=O)Nc1n[nH]c2c(C)c(F)c(C3C(C#N)=C(C)N(C)C(C)=C3C#N)cc12 | cell-free assay, competition with immobilised ligand | 1 µM | 85 |
